Values after ≈ are worked out from the molar mass of the structure shown.
Assays:
Type in all cases: functional
Candida albicans = test: Antimicrobial activity against Candida albicans NCIM 3100 after 16 to 18 hrs by serial dilution method
Method in brief: (§1)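 Compounds were dissolved in dimethylformamide as stock. An 18-h broth culture was inoculated by loop into nutrient broth and grown 4 h at 37 °C. Stock was serially diluted by 0.5 mL transfers across tubes 1–10, with tube 11 as growth control. About 0.5 mL diluted culture was added per tube, then incubated at 37 °C for 16–18 h. Reference drugs: nitrofurazone for bacteria, fluconazole for Candida.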

Staphylococcus aureus = test: Antimicrobial activity against Staphylococcus aureus ATCC 25923 after 16 to 18 hrs by serial dilution method; method in brief: as §1
Escherichia coli = test: Antimicrobial activity against sEscherichia coli ATCC 25922 after 16 to 18 hrs by serial dilution method; method in brief: as §1
Bacillus subtilis = test: Antimicrobial activity against Bacillus subtilis after 16 to 18 hrs by serial dilution method; method in brief: as §1
Pseudomonas aeruginosa = test: Antimicrobial activity against sPseudomonas aeruginosa ATCC 27853 after 16 to 18 hrs by serial dilution method; method in brief: as §1

`O=C(c1ccccc1)c1cn(-c2ccccc2)nc1-c1ccc([N+](=O)[O-])s1` showed an MIC (Candida albicans) of 0.25 µg/mL (≈ 0.666 µM), an MIC (Staphylococcus aureus) of 0.25 µg/mL (≈ 0.666 µM) and an MIC (Escherichia coli) of 0.25 µg/mL (≈ 0.666 µM). For the same compound, the MIC (Bacillus subtilis) was 0.25 µg/mL (≈ 0.666 µM) and the MIC (Pseudomonas aeruginosa) was 0.25 µg/mL (≈ 0.666 µM).
In the case of `Cc1ccc(C(=O)c2cn(-c3ccc(C)cc3)nc2-c2ccc([N+](=O)[O-])s2)cc1`, the MIC (Candida albicans) is reported as 0.125 µg/mL (≈ 0.31 µM), the MIC (Staphylococcus aureus) is reported as 0.125 µg/mL (≈ 0.31 µM) and the MIC (Escherichia coli) is reported as 0.125 µg/mL (≈ 0.31 µM). For the same compound, the MIC (Bacillus subtilis) was 0.125 µg/mL (≈ 0.31 µM) and the MIC (Pseudomonas aeruginosa) was 0.125 µg/mL (≈ 0.31 µM).
In the case of `Cc1ccc(-n2cc(C(=O)c3ccc(Cl)cc3)c(-c3ccc([N+](=O)[O-])s3)n2)cc1`, the MIC (Candida albicans) is reported as 0.125 µg/mL (≈ 0.295 µM), the MIC (Staphylococcus aureus) is reported as 0.125 µg/mL (≈ 0.295 µM) and the MIC (Escherichia coli) is reported as 0.125 µg/mL (≈ 0.295 µM). For the same compound, the MIC (Bacillus subtilis) was 0.125 µg/mL (≈ 0.295 µM) and the MIC (Pseudomonas aeruginosa) was 0.125 µg/mL (≈ 0.295 µM).
Compound `Cc1ccc(-n2cc(C(=O)c3ccccc3)c(-c3ccc([N+](=O)[O-])s3)n2)cc1` has an MIC (Candida albicans) of 0.25 µg/mL (≈ 0.642 µM), an MIC (Staphylococcus aureus) of 0.25 µg/mL (≈ 0.642 µM) and an MIC (Escherichia coli) of 0.25 µg/mL (≈ 0.642 µM). The MIC (Bacillus subtilis) was 0.25 µg/mL (≈ 0.642 µM) and the MIC (Pseudomonas aeruginosa) was 0.25 µg/mL (≈ 0.642 µM).
`Cc1ccc(C(=O)c2cn(-c3ccccc3)nc2-c2ccc([N+](=O)[O-])s2)cc1` gave an MIC (Candida albicans) of 0.25 µg/mL (≈ 0.642 µM), an MIC (Staphylococcus aureus) of 0.25 µg/mL (≈ 0.642 µM) and an MIC (Escherichia coli) of 0.25 µg/mL (≈ 0.642 µM). For the same compound, the MIC (Bacillus subtilis) was 0.25 µg/mL (≈ 0.642 µM) and the MIC (Pseudomonas aeruginosa) was 0.25 µg/mL (≈ 0.642 µM).
Work on `COc1ccc(-n2cc(C(=O)c3ccc(Cl)cc3)c(-c3ccc([N+](=O)[O-])s3)n2)cc1` yielded an MIC (Candida albicans) of 0.125 µg/mL (≈ 0.284 µM), an MIC (Staphylococcus aureus) of 0.25 µg/mL (≈ 0.568 µM) and an MIC (Escherichia coli) of 0.25 µg/mL (≈ 0.568 µM). It also gave an MIC (Bacillus subtilis) of 0.25 µg/mL (≈ 0.568 µM) and an MIC (Pseudomonas aeruginosa) of 0.25 µg/mL (≈ 0.568 µM).
With `COc1ccc(-n2cc(C(=O)c3ccccc3)c(-c3ccc([N+](=O)[O-])s3)n2)cc1` the MIC (Candida albicans) was 0.25 µg/mL (≈ 0.617 µM), the MIC (Staphylococcus aureus) was 0.25 µg/mL (≈ 0.617 µM) and the MIC (Escherichia coli) was 0.25 µg/mL (≈ 0.617 µM). The MIC (Bacillus subtilis) was 0.25 µg/mL (≈ 0.617 µM) and the MIC (Pseudomonas aeruginosa) was 0.25 µg/mL (≈ 0.617 µM).
`COc1ccc(C(=O)c2cn(-c3ccccc3)nc2-c2ccc([N+](=O)[O-])s2)cc1` gave an MIC (Candida albicans) of 0.25 µg/mL (≈ 0.617 µM), an MIC (Staphylococcus aureus) of 0.25 µg/mL (≈ 0.617 µM) and an MIC (Escherichia coli) of 0.25 µg/mL (≈ 0.617 µM). The MIC (Bacillus subtilis) was 0.25 µg/mL (≈ 0.617 µM) and the MIC (Pseudomonas aeruginosa) was 0.25 µg/mL (≈ 0.617 µM).
Compound `O=C(c1ccc(Cl)cc1)c1cn(-c2ccccc2)nc1-c1ccc([N+](=O)[O-])s1` has an MIC (Candida albicans) of 0.125 µg/mL (≈ 0.305 µM), an MIC (Staphylococcus aureus) of 0.125 µg/mL (≈ 0.305 µM) and an MIC (Escherichia coli) of 0.125 µg/mL (≈ 0.305 µM). It also gave an MIC (Bacillus subtilis) of 0.125 µg/mL (≈ 0.305 µM) and an MIC (Pseudomonas aeruginosa) of 0.125 µg/mL (≈ 0.305 µM).
In the case of `COc1ccc(-n2cc(C(=O)c3ccc(C)cc3)c(-c3ccc([N+](=O)[O-])s3)n2)cc1`, the MIC (Candida albicans) is reported as 0.25 µg/mL (≈ 0.596 µM), the MIC (Staphylococcus aureus) is reported as 0.25 µg/mL (≈ 0.596 µM) and the MIC (Escherichia coli) is reported as 0.25 µg/mL (≈ 0.596 µM). It also gave an MIC (Bacillus subtilis) of 0.25 µg/mL (≈ 0.596 µM) and an MIC (Pseudomonas aeruginosa) of 0.25 µg/mL (≈ 0.596 µM).
Work on `OC(Cn1cncn1)(Cn1cncn1)c1ccc(F)cc1F` [FLUCONAZOLE] yielded an MIC (Candida albicans) of 0.25 µg/mL (≈ 0.816 µM).
In the case of `NC(=O)N/N=C/c1ccc([N+](=O)[O-])o1` [NITROFURAZONE], the MIC (Staphylococcus aureus) is reported as 0.25 µg/mL (≈ 1.26 µM), the MIC (Escherichia coli) is reported as 0.25 µg/mL (≈ 1.26 µM) and the MIC (Bacillus subtilis) is reported as 0.25 µg/mL (≈ 1.26 µM). It also gave an MIC (Pseudomonas aeruginosa) of 0.25 µg/mL (≈ 1.26 µM).

Source: ChEMBL document CHEMBL1140194, “Convenient access to 1,3,4-trisubstituted pyrazoles carrying 5-nitrothiophene moiety via 1,3-dipolar cycloaddition of sydnones with acetylenic ketones and their antimicrobial evaluation” (2008)
